Where “and” joins values, the source holds several entries; their conditions need not be identical. Equal entries are not always repeated.
Columns and labels:
T47D cells = experiment: cell growth inhibition, SRB assay, 5-day continuous exposure; assay type: cell-based; conditions: Homo sapiens, 120 h
In short: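 Human cancer cells in RPMI 1640 with 10% FBS, penicillin/streptomycin, at 37 °C and 5% CO2. Test compound (10 mM DMSO stock) given by continuous exposure for 5 days. Growth measured by SRB assay. […] Means ± SD of 3 independent experiments.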

SW620 cells = experiment: clonogenic survival assay; assay type: cell-based, human
[1] = plasma pharmacokinetics following different routes of administration; assay type: in vivo, Balb C mice; conditions: for CL: mice
In short: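 Female Balb C mice given test compound at 10 mg/kg i.v., i.p. or p.o. Vehicle: equimolar phosphoric acid in sterile saline, final pH 5. Plasma sampled at 5-360 min, 3 mice per time point. Plasma levels by LC-MS/MS. PK parameters calculated from mean values.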

DNA-PK = DNA-PK (Homo sapiens, UniProt P78527); experiment: DNA-PK ex vivo pharmacodynamic assay, p53 peptide; set-up: species or system mice; conditions: SW-620, mouse, iv, read-out: inhibition of DNA-PK activity ex vivo in tumour
In short: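 SW620 s.c. xenografts in female athymic CD1-nu/nu mice. Test compound 2.5 or 25 mg/kg i.v. (vehicle equimolar phosphoric acid, pH 5) or vehicle alone. Killed after 1 or 4 h. Tumours excised and homogenised. DNA-PK activity by ELISA of DNA-PK-dependent p53 peptide (Ser15) phosphorylation in homogenates. 3 mice per time point, mean ± SD.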

[2] = female, Balb C, mouse, ip, 10 mg/kg
[3] = female, Balb C, mouse, iv, 10 mg/kg
[4] = female, Balb C, mouse, po, 10 mg/kg

Question: What does the source list for `CCN1CCN(CC(=O)Nc2ccc(-c3cccc4c(=O)cc(N5CCOCC5)oc34)c3sc4ccccc4c23)CC1` [KU-0060648, 2-(4-ethylpiperazin-1-yl)-N-(4-(2-morpholino-4-oxo-4H-chromen-8-yl)dibenzo[b,d]thiophen-1-yl)acetamide]?
Answer: GI50 (T47D cells): 410 nM; inhibition at 1 µM (T47D cells; read-out: inhibition of cell growth): > 50%; Fold enhancement of doxorubicin cytotoxicity (survival cytotoxic alone/survival cytotoxic + 1 μM KU-0060648) (SW620 cells; SW620, 100 nM doxorubicin, 16 hr): 12 fold and 12±8 fold; overall cell survival (clonogenic) (SW620 cells; SW620, 1 μM, 16 hr exposure, single agent): ≥ 80%; CL ([1]; 10 mg/kg i.p): 54 mL/kg/min; CL ([1]; 10 mg/kg p.o): 35 mL/kg/min; AUC(0-inf) [1, 2]: 3150 ng·h/mL; Cmax [1, 2]: 900 ng/mL; Tmax [1, 2]: 30 min; bioavailability [1, 2]: 78%; half-life [1, 2]: 106 min; AUC(0-inf) [1, 3]: 4030 ng·h/mL; Cmax [1, 3]: 1900 ng/mL; Tmax [1, 3]: 5 min; clearance [1, 3]: 41 mL/min/kg; half-life [1, 3]: 102 min; AUC(0-inf) [1, 4]: 4780 ng·h/mL; Cmax [1, 4]: 900 ng/mL; Tmax [1, 4]: 120 min; bioavailability [1, 4]: 119%; half-life [1, 4]: 142 min; inhibition at 25 mg/kg (DNA-PK): ~100%

— PMC3428850 (Molecular cancer therapeutics, 2012)
